Reference: ChEMBL document CHEMBL3352359, “Cycloartane triterpenoids and their glycosides from the rhizomes of Cimicifuga foetida” (J Nat Prod, 2014)

Assays:
Assay type in all cases: functional, cell-based
[1] = Cytotoxicity against human SMMC-7721 cells after 48 hrs by MTT assay; details: SMMC-7721, 48 h
Summary of the method: (§1)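 Adherent cells grown in DMEM with 10% FBS at 37 °C under 5% CO2. Cells were seeded in 96-well plates and left 12 h to attach, then exposed in triplicate to a range of compound concentrations for 48 h, with cisplatin as positive control. MTT read-out was absorbance at 570 nm (reference 630 nm). IC50 was derived by the Reed–Muench method.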

[2] = Cytotoxicity against human H460 cells after 48 hrs by MTT assay; details: NCI-H460, 48 h; summary of the method: as §1
[3] = test system: MCF7; assay: Cytotoxicity against human MCF7 cells after 48 hrs by MTT assay; details: MCF7, 48 h; summary of the method: as §1
[4] = test system: HeLa; assay: Cytotoxicity against human HeLa cells after 48 hrs by MTT assay; summary of the method: as §1
[5] = Cytotoxicity against human HL60 cells after 48 hrs by MTT assay; details: HL-60, 48 h
Summary of the method: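 HL-60 suspension cells were grown in DMEM with 10% FBS at 37 °C under 5% CO2. They were seeded at 1 × 10^5 cells/mL in 96-well plates just before compound addition, then exposed in triplicate to graded concentrations for 48 h, with cisplatin as positive control. MTT absorbance was read at 570 nm against 630 nm reference. IC50 was calculated by the Reed–Muench method.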

Structure (SMILES): C[C@H](CC(=O)[C@H](O)C(C)(C)O)[C@H]1C(=O)C[C@@]2(C)C3=CC[C@@H]4C(=CC[C@H](O)C4(C)C)CC3=CC[C@]12C
- IC50 [1]: > 10 µM
- IC50 [2]: > 10 µM
- IC50 [3]: > 10 µM
- IC50 [4]: > 10 µM
- IC50 [5]: > 10 µM

Structure (SMILES): C[C@H](CC(=O)[C@@H](O)C(C)(C)O)[C@H]1C(=O)C[C@@]2(C)C3=CC[C@@H]4C(=CC[C@H](O)C4(C)C)CC3=CC[C@]12C
- IC50 [1]: > 10 µM
- IC50 [2]: > 10 µM
- IC50 [3]: > 10 µM
- IC50 [4]: > 10 µM
- IC50 [5]: > 10 µM

Structure (SMILES): C[C@H](CC(=O)[C@H](O)C(C)(C)O)[C@H]1C(=O)C[C@@]2(C)C3=CC[C@H]4C(C)(C)[C@@H](O[C@@H]5OC[C@@H](O)[C@H](O)[C@H]5O)CC[C@]4(O)CC3=CC[C@]12C
- IC50 [1]: > 10 µM
- IC50 [2]: > 10 µM
- IC50 [3]: > 10 µM
- IC50 [4]: > 10 µM
- IC50 [5]: > 10 µM

Structure (SMILES): C[C@H](CC(=O)[C@H](O)C(C)(C)O)[C@H]1C(=O)C[C@@]2(C)C3=CC[C@H]4C(C)(C)[C@@H](O[C@@H]5OC[C@@H](O)[C@H](O)[C@H]5O)CC[C@@]4(O)CC3=CC[C@]12C
- IC50 [1]: > 10 µM
- IC50 [2]: > 10 µM
- IC50 [3]: > 10 µM
- IC50 [4]: > 10 µM
- IC50 [5]: > 10 µM

Structure (SMILES): C[C@H](CC(=O)[C@@H]1OC1(C)C)[C@H]1C(=O)C[C@@]2(C)C3=CC[C@H]4C(C)(C)[C@@H](O[C@@H]5OC[C@@H](O)[C@H](O)[C@H]5O)CC[C@]4(O)CC3=CC[C@]12C
- IC50 [1]: > 10 µM
- IC50 [2]: > 10 µM
- IC50 [3]: > 10 µM
- IC50 [4]: > 10 µM
- IC50 [5]: > 10 µM

Structure (SMILES): C[C@H](CC(=O)[C@@H]1OC1(C)C)[C@H]1C(=O)C[C@@]2(C)C3=CC[C@H]4C(C)(C)[C@@H](O[C@@H]5OC[C@@H](O)[C@H](O)[C@H]5O)CC[C@@]4(O)CC3=CC[C@]12C
- IC50 [1]: > 10 µM
- IC50 [2]: > 10 µM
- IC50 [3]: > 10 µM
- IC50 [4]: > 10 µM
- IC50 [5]: > 10 µM

Structure (SMILES): CC(=O)O[C@@H]1C[C@@]23C[C@@]24CC[C@H](O[C@@H]2OC[C@@H](O)[C@H](O)[C@H]2O)C(C)(C)[C@@H]4CC[C@H]3[C@]2(C)C[C@@H]3O[C@](O)(C(=O)C(C)C)C[C@@H](C)[C@@H]3[C@@]12C
- IC50 [1]: > 10 µM
- IC50 [2]: > 10 µM
- IC50 [3]: > 10 µM
- IC50 [4]: > 10 µM
- IC50 [5]: > 10 µM

Structure (SMILES): CC(=O)O[C@@H]1C[C@@]23C[C@@]24CC[C@H](O[C@@H]2OC[C@@H](O)[C@H](O)[C@H]2O)C(C)(C)[C@@H]4CC[C@H]3[C@]2(C)C[C@@H]3OC(C(O)C(C)(C)O)=C[C@@H](C)[C@@H]3[C@@]12C (stereo not given in full)
- IC50 [1]: > 10 µM
- IC50 [2]: > 10 µM
- IC50 [3]: > 10 µM
- IC50 [4]: > 10 µM
- IC50 [5]: > 10 µM

Structure (SMILES): CC(=O)O[C@@H]1C[C@@]23C[C@@]24CC[C@H](O[C@@H]2OC[C@@H](O)[C@H](O)[C@H]2O)C(C)(C)[C@@H]4CC[C@H]3[C@]2(C)C[C@@H]3O[C@]4(O)[C@H](OC(C)(C)[C@@H]4O)[C@@H](C)[C@@H]3[C@@]12C
- IC50 [1]: > 10 µM
- IC50 [2]: > 10 µM
- IC50 [3]: > 10 µM
- IC50 [4]: > 10 µM
- IC50 [5]: > 10 µM

Structure (SMILES): C[C@@H]1C[C@H]2O[C@@]3(O[C@@H]2C(C)(C)O)[C@H](O)[C@@]2(C)[C@@H]4CC[C@H]5C(C)(C)[C@@H](O[C@@H]6OC[C@@H](O)[C@H](O)[C@H]6O)CC[C@@]56C[C@@]46C[C@@H](O)[C@]2(C)[C@@H]13
- IC50 [1]: > 10 µM
- IC50 [2]: > 10 µM
- IC50 [3]: > 10 µM
- IC50 [4]: > 10 µM
- IC50 [5]: > 10 µM

Structure (SMILES): CC(=O)O[C@@H]1[C@@H](O)[C@H](O[C@H]2CC[C@]34C[C@]35CC[C@]3(C)[C@H]6[C@H](C)C[C@H]7O[C@@]6(O[C@@H]7C(C)(C)OC(C)=O)[C@H](O)[C@@]3(C)[C@@H]5CC[C@H]4C2(C)C)OC[C@H]1O
- IC50 [1]: 5.5 µM
- IC50 [2]: > 10 µM
- IC50 [3]: > 10 µM
- IC50 [4]: > 10 µM
- IC50 [5]: > 10 µM

Structure (SMILES): CC(=O)O[C@@H]1CO[C@@H](O[C@H]2CC[C@]34C[C@]35CC[C@]3(C)[C@H]6[C@H](C)C[C@H]7O[C@@]6(O[C@@H]7C(C)(C)OC(C)=O)[C@H](O)[C@@]3(C)[C@@H]5CC[C@H]4C2(C)C)[C@H](O)[C@H]1O
- IC50 [1]: 6.3 µM
- IC50 [2]: > 10 µM
- IC50 [3]: > 10 µM
- IC50 [4]: > 10 µM
- IC50 [5]: > 10 µM

Structure (SMILES): C=C(C)[C@@H](O)C(=O)C[C@@H](C)[C@H]1C(=O)C[C@@]2(C)C3=CC[C@H]4C(C)(C)[C@@H](O[C@@H]5OC[C@@H](O)[C@H](O)[C@H]5O)CC[C@@]45C[C@]35[C@@H](O)C[C@]12C
- IC50 [1]: > 10 µM
- IC50 [2]: > 10 µM
- IC50 [3]: > 10 µM
- IC50 [4]: > 10 µM
- IC50 [5]: > 10 µM

Structure (SMILES): CC(=O)O[C@@H]1C[C@@]23C[C@@]24CC[C@H](O[C@@H]2OC[C@@H](O)[C@H](O)[C@H]2O)C(C)(C)[C@@H]4CC[C@H]3[C@]2(C)[C@@H](O)[C@]34O[C@H](C[C@@H](C)[C@@H]3[C@@]12C)[C@@H](C(C)(C)O)O4
- IC50 [1]: > 10 µM
- IC50 [2]: > 10 µM
- IC50 [3]: > 10 µM
- IC50 [4]: > 10 µM
- IC50 [5]: > 10 µM

Structure (SMILES): CC(=O)O[C@@H]1C[C@@]23C[C@@]24CC[C@H](O[C@@H]2OC[C@@H](O)[C@H](O)[C@H]2O)C(C)(C)[C@@H]4CC[C@H]3[C@]2(C)C[C@@H]3O[C@@]4(C[C@@H](C)[C@@H]3[C@@]12C)OC[C@]1(C)O[C@H]41
- IC50 [1]: > 10 µM
- IC50 [2]: > 10 µM
- IC50 [3]: > 10 µM
- IC50 [4]: > 10 µM
- IC50 [5]: > 10 µM

Structure (SMILES): CC(=O)O[C@@H]1C[C@@]23C[C@@]24CC[C@H](O[C@@H]2OC[C@@H](O)[C@H](O)[C@H]2O)C(C)(C)[C@@H]4CC[C@H]3[C@]2(C)C[C@@H]3O[C@]4(C[C@@H](C)[C@@H]3[C@@]12C)O[C@H](O)[C@@]1(C)O[C@@H]41 [ACTEIN]
- IC50 [1]: > 10 µM
- IC50 [2]: > 10 µM
- IC50 [3]: > 10 µM
- IC50 [4]: > 10 µM
- IC50 [5]: > 10 µM
